The text below walks through data of ChEMBL document CHEMBL1287785, “Synthesis and in vitro evaluation of novel coumarin-chalcone hybrids as potential anticancer agents” (Bioorg Med Chem Lett, 2010).

The structures appear in SMILES notation.

Common to all, as to type: functional, cell-based
In one assay the test system is MCF7. Briefly: Cytotoxicity against human MCF7 cells after 48 hrs by sulforhodamine B assay. The gist of the method:
(§1)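 Cells kept below passage 15 in recommended medium with 10% FBS, gentamycin and amphotericin B, 37 °C, 5% CO₂. Seeded at 1 × 10⁴ cells/well overnight, then given serial two-fold dilutions (100 to 1.6) for 48 h, with untreated controls. Fixed in ice-cold 50% TCA, stained with 0.4% SRB in 1% acetic acid, read at 540 nm. IC₅₀ from dose–response curves of % growth inhibition.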
(Sulforhodamine B stains cellular protein and so reports cell mass.)

In the next assay the test system is NIH3T3. The experiment in a line: Cytotoxicity against mouse NIH/3T3 cells after 48 hrs by sulforhodamine B assay. The essentials:
as §1

The test system of another assay is A549. The experiment in a line: Cytotoxicity against human A549 cells after 48 hrs by sulforhodamine B assay. The gist of the method: as §1
The subject of another assay is C-33-A. Briefly: Cytotoxicity against human C33A cells after 48 hrs by sulforhodamine B assay. The gist of the method: as §1
The next assay concerns KB. The experiment in a line: Cytotoxicity against human KB cells after 48 hrs by sulforhodamine B assay. The gist of the method: as §1
Setting [1] is: Homo sapiens, MCF7, 48 h, read-out: IC50.
[2] abbreviates: Homo sapiens, A549, 48 h, read-out: IC50.
The mark [3] stands for this setting: Homo sapiens, C-33-A, 48 h, read-out: IC50.
The mark [4] stands for this setting: Homo sapiens, KB, 48 h, read-out: IC50.
Where [5] appears, read: Mus musculus, NIH3T3, 48 h, read-out: IC50.

Broadly, the IC50 is the concentration needed to halve the response being measured. Turning to `CCOC(=O)c1cc2cc(/C=C/C(=O)c3ccc(Cl)cc3)c3ccccc3c2oc1=O`, the IC50 result in the assay on MCF7 (mcf7), in the assay with NIH3T3 (nih3t3), in the assay on A549 (a549), in the assay on C-33-A (c-33-a) and in the assay with KB (kb) was “Not Active” each time.

As to `CCC(C)c1cc(/C=C/C(=O)c2ccc(Cl)cc2)cc2cc(C(C)=O)c(=O)oc12` (configuration not stated), the IC50 entry in the assay on MCF7 (mcf7), with NIH3T3 (nih3t3), with A549 (a549), in the assay with C-33-A (c-33-a) and with KB (kb) was “Not Active” throughout.

Regarding `CCC(C)c1cc(/C=C/C(=O)c2ccccc2)cc2cc(C(=O)OC)c(=O)oc12` (configuration not stated), the IC50 was 11.4 µM in the assay with MCF7 (setting [1]); “Not Active” with NIH3T3 (nih3t3); 10.7 µM in the assay with A549 (setting [2]); 6.28 µM in the assay on C-33-A (setting [3]); 13.4 µM in the assay with KB (setting [4]).

Take `CCC(C)c1cc(C=O)cc2cc(C(=O)OC)c(=O)oc12` (configuration not stated): the IC50 result in the assay on MCF7 (mcf7) is “Not Active”; in the assay on NIH3T3 (nih3t3), “Not Active”; in the assay on A549 (a549), “Not Active”; with C-33-A (setting [3]), 88 µM; with KB (setting [4]), 146 µM.

Consider `CCOC(=O)c1cc2cc(/C=C/C(=O)c3ccccc3)c3ccccc3c2oc1=O`, for which the IC50 entry with MCF7 (mcf7), in the assay on NIH3T3 (nih3t3), in the assay with A549 (a549), with C-33-A (c-33-a) and in the assay with KB (kb) was “Not Active” in each case.

On to `COC(=O)c1cc2cc(/C=C/C(=O)c3ccc(Cl)cc3)c3ccccc3c2oc1=O`, for which the IC50 entry in the assay on MCF7 (mcf7), with NIH3T3 (nih3t3), in the assay with A549 (a549), in the assay on C-33-A (c-33-a) and in the assay with KB (kb) was “Not Active” throughout.

Turning to `COC(=O)c1cc2cc(/C=C/C(=O)c3ccccc3)c3ccccc3c2oc1=O`, the IC50 is 103 µM in the assay on MCF7 (setting [1]); “Not Active” in the assay on NIH3T3 (nih3t3); “Not Active” in the assay with A549 (a549); 62.4 µM with C-33-A (setting [3]); 90.8 µM with KB (setting [4]).

`CC(=O)c1cc2cc(/C=C/C(=O)c3ccccc3)c3ccccc3c2oc1=O`: the IC50 entry in the assay on MCF7 (mcf7), in the assay on NIH3T3 (nih3t3), with A549 (a549), with C-33-A (c-33-a) and with KB (kb) was “Not Active” each time.

As to `CCOC(=O)c1cc2cc(/C=C/C(=O)c3ccc(C)cc3)cc(C(C)CC)c2oc1=O` (configuration not stated), the IC50 in the assay with MCF7 (setting [1]) is 81.1 µM; in the assay on NIH3T3 (nih3t3) it was “Not Active”; in the assay with A549 (setting [2]), 32.8 µM; in the assay with C-33-A (setting [3]), 3.59 µM; in the assay on KB (setting [4]), 18 µM.

Regarding `CCOC(=O)c1cc2cc(/C=C/C(=O)c3ccccc3)cc(C(C)CC)c2oc1=O` (configuration not stated), the IC50 in the assay on MCF7 (setting [1]) is 88.1 µM; in the assay on NIH3T3 (nih3t3) it was “Not Active”; in the assay with A549 (setting [2]), 12.9 µM; in the assay on C-33-A (setting [3]), 8.12 µM; in the assay on KB (setting [4]) it was 10.5 µM.

Take `CCC(C)c1cc(/C=C/C(=O)c2ccc(Cl)cc2)cc2cc(C(=O)OC)c(=O)oc12` (configuration not stated): the half-maximal inhibitory concentration (IC50) in the assay with MCF7 (setting [1]) was found to be 10.8 µM; in the assay with NIH3T3 (setting [5]), 42.4 µM; with A549 (setting [2]), 16.7 µM; in the assay on C-33-A (setting [3]) it was 5.9 µM; in the assay with KB (setting [4]) it was 28.2 µM.

On to `COC(=O)c1cc2cc(C=O)c3ccccc3c2oc1=O`, for which the concentration for half-maximal inhibition (IC50) in the assay with MCF7 (setting [1]) came to 61.7 µM; with NIH3T3 (setting [5]), 66 µM; in the assay with A549 (setting [2]), 75.7 µM; in the assay on C-33-A (setting [3]), 30.1 µM; with KB (setting [4]), 57.9 µM.

With `CCOC(=O)c1cc2cc(/C=C/C(=O)c3ccc(Cl)cc3)cc(C(C)CC)c2oc1=O` (configuration not stated), the IC50 came out at 11.1 µM with MCF7 (setting [1]); 38.4 µM in the assay with NIH3T3 (setting [5]); 12.8 µM in the assay on A549 (setting [2]); 4.54 µM in the assay with C-33-A (setting [3]); 14.3 µM in the assay on KB (setting [4]).

For `COc1cccc2c1C(=O)c1c(O)c3c(c(O)c1C2=O)C[C@@](O)(C(=O)CO)C[C@@H]3O[C@H]1C[C@H](N)[C@H](O)[C@H](C)O1` [DOXORUBICIN], the IC50 is 0.61 µM in the assay with MCF7 (setting [1]), 0.52 µM with A549 (setting [2]), 0.82 µM in the assay on C-33-A (setting [3]) and 0.22 µM in the assay on KB (setting [4]).

For `CC(=O)c1cc2cc(/C=C/C(=O)c3ccc(Cl)cc3)c3ccccc3c2oc1=O`, the IC50 result in the assay on MCF7 (mcf7), in the assay with NIH3T3 (nih3t3), in the assay with A549 (a549), in the assay on C-33-A (c-33-a) and in the assay on KB (kb) was “Not Active” throughout.

For the molecule `CC(=O)c1cc2cc(C=O)c3ccccc3c2oc1=O`, the IC50 in the assay on MCF7 (setting [1]) was 147 µM; in the assay with NIH3T3 (nih3t3) it was “Not Active”; with A549 (a549), “Not Active”; with C-33-A (setting [3]), 72.8 µM; in the assay with KB (setting [4]), 109 µM.

Take `CCOC(=O)c1cc2cc(C=O)c3ccccc3c2oc1=O`: the IC50 was 155 µM in the assay with MCF7 (setting [1]); “Not Active” in the assay with NIH3T3 (nih3t3); “Not Active” in the assay with A549 (a549); 93.5 µM in the assay with C-33-A (setting [3]); 124 µM in the assay with KB (setting [4]).

`CCOC(=O)c1cc2cc(/C=C/C(=O)c3ccc(C)cc3)c3ccccc3c2oc1=O`: the IC50 result in the assay on MCF7 (mcf7), in the assay with NIH3T3 (nih3t3), in the assay with A549 (a549), in the assay on C-33-A (c-33-a) and with KB (kb) was “Not Active” each time.

Consider `CCOC(=O)c1cc2cc(C=O)cc(C(C)CC)c2oc1=O` (configuration not stated), for which the IC50 result with NIH3T3 (nih3t3) is “Not Active”; in the assay on C-33-A (setting [3]), 64.3 µM; with KB (setting [4]), 132 µM.

As to `CC(=O)c1cc2cc(/C=C/C(=O)c3ccc(C)cc3)c3ccccc3c2oc1=O`, the IC50 result in the assay with MCF7 (mcf7), in the assay on NIH3T3 (nih3t3), with A549 (a549), in the assay on C-33-A (c-33-a) and in the assay with KB (kb) was “Not Active” throughout.

On to `CCC(C)c1cc(C=O)cc2cc(C(C)=O)c(=O)oc12` (configuration not stated), for which the IC50 with MCF7 (setting [1]) was 141 µM; in the assay on NIH3T3 (nih3t3), “Not Active”; in the assay with A549 (a549) it was “Not Active”; in the assay with C-33-A (setting [3]) it was 70 µM; with KB (setting [4]), 176 µM.

For `COC(=O)c1cc2cc(/C=C/C(=O)c3ccc(C)cc3)c3ccccc3c2oc1=O`, the IC50 in the assay with MCF7 (setting [1]) is 118 µM; in the assay on NIH3T3 (nih3t3), “Not Active”; with A549 (a549), “Not Active”; in the assay on C-33-A (setting [3]), 52 µM; in the assay with KB (setting [4]), 70.4 µM.
